Calls of active or inactive are those of the source.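 The calls were made as follows: active = compounds lowering caspase luminescence whose fitted AC50 is at most ten times their top valid dose; inconclusive = flat partial inhibition or a poor quality curve fit; inactive = the rest.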
System: not listed separately
Assay: suppressors of cytokine-driven caspase-3/7 activity, dose response, orthogonal assay for beta-cell apoptosis inhibitor project, INS-1E rat cells, dry powder, set 2 (AID 488936)
Conditions: INS-1E cytokine-induced caspase-3/7 luminescence, 48 h; at 23.5 µM (top of the series)
In short: (§1)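 Assay system: rat INS-1E insulinoma cells; Reagent: IFN-gamma, TNF-alpha and IL-1β cytokine cocktail; Control set: SAHA positive control; Measure: IC50 of caspase-3/7 activity from concentration-response curve; Detection: Luciferase-based luminescence, Caspase-Glo 3/7 reagent; Times: 48 h cytokine and compound exposure, 1 h detection.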

SMILES | activity change, negative = inhibition
COc1ccc(S(=O)(=O)N(C)C[C@@H]2Oc3c(NC(=O)C4CCOCC4)cccc3C(=O)N([C@@H](C)CO)C[C@H]2C)cc1 | -8.46% (inactive)
C[C@@H]1CN([C@@H](C)CO)C(=O)c2cccc(NC(=O)Nc3cccc4ccccc34)c2O[C@H]1CN(C)C(=O)Nc1ccc(C(F)(F)F)cc1 | 45.3% (inactive)
COc1ccc(S(=O)(=O)N(C)C[C@@H]2Oc3c(cccc3N(C)C)C(=O)N([C@@H](C)CO)C[C@H]2C)cc1 | -4.48% (inactive)
C[C@@H]1CN([C@@H](C)CO)C(=O)c2cccc(NC(=O)Nc3cccc4ccccc34)c2O[C@H]1CN(C)C(=O)Nc1ccccc1 | 14.9% (inactive)
COc1ccc(S(=O)(=O)N(C)C[C@@H]2Oc3c(NS(=O)(=O)c4ccc(C)cc4)cccc3C(=O)N([C@@H](C)CO)C[C@H]2C)cc1 | -2.16% (inactive)

Same assay, conditions: INS-1E cytokine-induced caspase-3/7 luminescence, 48 h; at 26 µM (top of the series)

SMILES | activity change, negative = inhibition
COc1ccc(S(=O)(=O)N(C)C[C@@H]2Oc3c(NC(=O)Nc4cccc5ccccc45)cccc3C(=O)N([C@@H](C)CO)C[C@H]2C)cc1F | 5.84% (inactive)
COc1ccc(NC(=O)Nc2cccc3c2O[C@@H](CN(C)S(=O)(=O)c2ccc(OC)cc2)[C@H](C)CN([C@@H](C)CO)C3=O)cc1 | -9.51% (inactive)
Cc1ccc(S(=O)(=O)N(C)C[C@@H]2Oc3c(NC(=O)Nc4ccccc4)cccc3C(=O)N([C@H](C)CO)C[C@H]2C)cc1 | -10.7% (inactive)
COc1ccc(S(=O)(=O)N(C)C[C@@H]2Oc3c(NC(=O)C4CCCCC4)cccc3C(=O)N([C@@H](C)CO)C[C@H]2C)cc1 | -7.12% (inactive)
C[C@@H]1CN([C@H](C)CO)C(=O)c2cccc(NC(=O)Nc3ccccc3)c2O[C@H]1CN(C)S(=O)(=O)c1ccc(F)cc1 | -4.27% (inactive)
COc1ccc(S(=O)(=O)Nc2cccc3c2O[C@@H](CN(C)S(=O)(=O)c2ccc(OC)cc2)[C@H](C)CN([C@@H](C)CO)C3=O)cc1 | -1.2% (inactive)
COc1ccc(S(=O)(=O)N(C)C[C@@H]2Oc3c(NC(=O)c4ccc(-c5nccs5)cc4)cccc3C(=O)N([C@@H](C)CO)C[C@H]2C)cc1 | 6.99% (inactive)
COc1ccc(S(=O)(=O)N(C)C[C@@H]2Oc3c(NC(=O)c4cnccn4)cccc3C(=O)N([C@@H](C)CO)C[C@H]2C)cc1 | -2.35% (inactive)
COc1ccc(S(=O)(=O)N(C)C[C@H]2Oc3c(NC(=O)Nc4cccc5ccccc45)cccc3C(=O)N([C@@H](C)CO)C[C@@H]2C)cc1 | -9.65% (inactive)
C[C@@H]1CN([C@H](C)CO)C(=O)c2cccc(NC(=O)Nc3ccccc3)c2O[C@H]1CN(C)S(=O)(=O)c1ccc(Cl)cc1 | -6.09% (inactive)
C[C@@H]1CN([C@@H](C)CO)C(=O)c2cccc(NC(=O)Nc3cccc4ccccc34)c2O[C@H]1CN(C)S(=O)(=O)c1ccc2c(c1)OCO2 | -4.01% (inactive)
COc1ccc(S(=O)(=O)N(C)C[C@@H]2Oc3c(NC(=O)Nc4cccc5ccccc45)cccc3C(=O)N([C@@H](C)CO)C[C@H]2C)cc1 | -10.2% (inactive)
COc1ccc(S(=O)(=O)N(C)C[C@@H]2Oc3c(NC(=O)c4cccc5ccccc45)cccc3C(=O)N([C@@H](C)CO)C[C@H]2C)cc1 | -10.7% (inactive)
COc1ccc(S(=O)(=O)N(C)C[C@@H]2Oc3c(NC(=O)NC(C)C)cccc3C(=O)N([C@@H](C)CO)C[C@H]2C)cc1 | -8.08% (inactive)
C[C@@H]1CN([C@@H](C)CO)C(=O)c2cccc(NC(=O)Nc3cccc4ccccc34)c2O[C@H]1CN(C)S(=O)(=O)c1ccccc1 | 6.84% (inactive)
COc1ccc(S(=O)(=O)N(C)C[C@@H]2Oc3c(NC(=O)Nc4ccc5c(c4)OCO5)cccc3C(=O)N([C@@H](C)CO)C[C@H]2C)cc1 | -4.99% (inactive)
C[C@@H]1CN([C@@H](C)CO)C(=O)c2cccc(NC(=O)Nc3cccc4ccccc34)c2O[C@H]1CN(C)C(=O)Nc1ccc2c(c1)OCO2 | 32.4% (inactive)
COc1ccc(S(=O)(=O)N(C)C[C@@H]2Oc3c(NC(=O)NC4CCCCC4)cccc3C(=O)N([C@@H](C)CO)C[C@H]2C)cc1 | -7.02% (inactive)
C[C@@H]1CN([C@@H](C)CO)C(=O)c2cccc(NC(=O)Nc3ccc(F)cc3)c2O[C@H]1CN(C)S(=O)(=O)c1ccc(Cl)cc1 | -5.69% (inactive)
COc1ccc(S(=O)(=O)N(C)C[C@@H]2Oc3ccc(NC(=O)Nc4cccc5ccccc45)cc3C(=O)N([C@@H](C)CO)C[C@H]2C)cc1 | 5.17% (inactive)
COc1cccc(S(=O)(=O)N(C)C[C@@H]2Oc3c(NC(=O)Nc4cccc5ccccc45)cccc3C(=O)N([C@@H](C)CO)C[C@H]2C)c1 | 14.2% (inactive)
CNC[C@@H]1Oc2c(NC(=O)Nc3cccc4ccccc34)cccc2C(=O)N([C@@H](C)CO)C[C@H]1C | -6.33% (inactive)

System: INS-1E cytokine-induced caspase-3/7 luminescence, 48 h
Assay: as above
Conditions: not given
In short: as §1

SMILES | AC50
C[C@@H]1CN([C@@H](C)CO)C(=O)c2cccc(NC(=O)Nc3cccc4ccccc34)c2O[C@H]1CN(C)S(=O)(=O)c1ccc2c(n1)N(C)CCO2 | > 26 µM (inactive)
COc1ccc(S(=O)(=O)N(C)C[C@@H]2Oc3c(NC(=O)Nc4ccccc4)cccc3C(=O)N([C@@H](C)CO)C[C@H]2C)cc1 | > 26 µM (inactive)
C[C@@H]1CN([C@@H](C)CO)C(=O)c2cccc(NC(=O)Nc3cccc(Cl)c3Cl)c2O[C@H]1CN(C)S(=O)(=O)c1ccc2c(c1)OCCO2 | > 26 µM (inactive)
COc1ccc(S(=O)(=O)N(C)C[C@@H]2Oc3c(NC(=O)Nc4cccc5ccccc45)cccc3C(=O)N([C@H](C)CO)C[C@H]2C)cc1 | > 23.5 µM (inactive)

Source: PubChem BioAssay AID488936 (Broad Institute, 2010)
